Source: PubChem BioAssay (Johns Hopkins Ion Channel Center)
Compounds with a hit are over-represented: about 2.3% of the library has one in this group of screens.
TRPC6 inhibitor = blocks the mouse TRPC6 cation channel. Q61143. HEK293-TRPC6, membrane potential dye, ACh-evoked depolarization; hits give low values. B-score at 10 µM. 310,000 tested, 1.1% active. AID 2553;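 active = B-score under library mean minus 3 SD, initial fluorescence not abnormally high, positive integrated signal ratio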;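 note: B-score derived from integrated fluorescence ratio over the kinetic read; more negative B-score means stronger inhibition of depolarization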
Target sequence (Q61143 whole entry, looked up): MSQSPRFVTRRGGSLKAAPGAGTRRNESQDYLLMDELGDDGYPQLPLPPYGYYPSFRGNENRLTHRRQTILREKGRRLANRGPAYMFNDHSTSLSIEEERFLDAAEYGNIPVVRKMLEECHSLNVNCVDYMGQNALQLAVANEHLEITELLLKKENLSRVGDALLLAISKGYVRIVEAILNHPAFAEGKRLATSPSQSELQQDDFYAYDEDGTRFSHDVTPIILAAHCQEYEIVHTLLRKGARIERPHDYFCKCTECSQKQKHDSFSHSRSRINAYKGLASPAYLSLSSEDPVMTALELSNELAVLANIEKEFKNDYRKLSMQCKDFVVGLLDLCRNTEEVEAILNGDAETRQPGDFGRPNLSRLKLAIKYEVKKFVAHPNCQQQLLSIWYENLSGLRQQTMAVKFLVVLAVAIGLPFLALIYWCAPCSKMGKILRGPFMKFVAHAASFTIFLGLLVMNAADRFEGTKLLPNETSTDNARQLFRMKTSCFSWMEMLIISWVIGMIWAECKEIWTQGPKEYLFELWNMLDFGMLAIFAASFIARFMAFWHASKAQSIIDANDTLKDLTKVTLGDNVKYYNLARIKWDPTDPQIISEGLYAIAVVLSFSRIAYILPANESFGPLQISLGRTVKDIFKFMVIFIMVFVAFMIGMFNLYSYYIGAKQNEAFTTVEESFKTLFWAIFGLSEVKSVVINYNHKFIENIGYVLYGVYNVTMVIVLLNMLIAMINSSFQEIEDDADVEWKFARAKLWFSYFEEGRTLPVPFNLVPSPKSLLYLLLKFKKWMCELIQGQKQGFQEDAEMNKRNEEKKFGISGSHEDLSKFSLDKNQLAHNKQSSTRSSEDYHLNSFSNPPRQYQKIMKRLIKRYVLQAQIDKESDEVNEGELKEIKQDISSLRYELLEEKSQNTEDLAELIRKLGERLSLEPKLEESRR
TRPC4 agonist = opens the mouse TRPC4 cation channel; Q9QUQ5; HEK293 TRPC4beta/mu-opioid, Fluo4 calcium fluorescence; hits give high values; B-score at 10 µM; 310,000 tested, 0.49% active;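 active = B-score above 5 SD of library B-scores, and initial fluorescence ratio not above library mean plus 5 SD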;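 note: positive B-score marks a calcium rise read as TRPC4 activation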
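System – HEK293 cells stably co-expressing mouse TRPC4beta and mu-opioid receptor · Signal – Fluo4 calcium-sensitive dye fluorescence, kinetic, 1 Hz baseline · Benchmarks – buffer (low) and maximal DAMGO (high) · Read-out – B score of integrated fluorescence ratio per well · Incubation – dye loading 45 min room temperature, 110 s kinetic read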
TRPC6 act = activates the mouse TRPC6 cation channel. Q61143. HEK293-TRPC6 membrane potential dye fluorescence; hits give high values. B-score at 10 µM. 310,000 tested, 0.13% active. AID 2550;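 active = B-score of the integrated fluorescence ratio above library mean plus 3 SD, and starting fluorescence ratio within library mean plus 5 SD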;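 note: higher score means more depolarization so channel activation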
TRPC4 PAM = allosterically enhances the mouse TRPC4 cation channel | HEK293 TRPC4beta/mu-opioid, DAMGO EC20, Fluo-4 Ca2+ flux; hits give high values | B-score at 10 µM | 310,000 tested, 0.42% active;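 active = B-score of calcium response area above 5 SD of library B-scores, with initial fluorescence ratio within 5 SD of library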
TRPC4 inh = inhibitors of mouse TRPC4 channel; Q9QUQ5; AID 2247; HEK293 TRPC4beta/mu-opioid, DAMGO-evoked Fluo4 calcium flux; hits give low values; B-score at 10 µM; 300,000 tested, 0.39% active;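 active = B-score over 3 SD under the library average, no early fluorescence shift, positive overall ratio signal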
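Assay system: HEK293 cells with stable TRPC4beta plus mu-opioid receptor expression; Probe or stimulus: DAMGO in two steps, submaximal then maximal; Dosing: single-point compound dosing; Measured by: Fluo4 calcium-dye fluorescence, kinetic read; Read-out basis: B score from integrated Fluo4 fluorescence ratio.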
Hits are given with their value; – = inactive.

SMILES	TRPC6 inhibitor	TRPC4 agonist	TRPC6 act	TRPC4 PAM	TRPC4 inh
COc1cc(C2SCC(=O)Nc3c2c(C)nn3-c2ccccc2)cc(OC)c1OC (stereo not given)	–	–	–	–	–
CCOc1c(Cl)cc(CNC(C)C(O)c2ccccc2)cc1OC (stereo not given)	–	–	–	–	-6
CC(=O)Nc1ccccc1OC(=O)N(C)C	–	–	–	–	–
CCCCn1c(=O)c(C(=O)Nc2ccccn2)c(O)c2ccccc21	–	–	–	–	–
O=C1CC(c2ccccc2)CN1 (stereo not given)	–	–	–	–	–
FC(F)(F)c1ccc2c(c1)NP(=S)(N1CCOCC1)c1nccn1-2 (stereo not given)	–	–	–	–	–
CCc1ccc(OCCCN=C(C)c2c(O)n(C)c(=O)n(C)c2=O)cc1	–	–	–	16	–
O=C(c1ccccc1)C1NC1c1ccccc1 (stereo not given)	–	–	–	–	–
O=[N+]([O-])c1cc2c(cc1CNCCc1ccc3c(c1)OCO3)OCO2	–	90	–	–	-8
NCCc1c[nH]c2ccc(F)cc12	–	–	–	–	–
N#Cc1ccc(N2CCNCC2)c(F)c1	–	53	–	–	–
COc1ccc2c(CCN)c[nH]c2c1	–	81	–	–	–
CCC(=Nc1ccc(OC)cc1OC)c1c(O)[nH]c(=O)[nH]c1=O	–	–	–	–	–
CC(C)Oc1cc(-n2c(=S)[nH]c3ccccc3c2=O)c(Cl)cc1Cl	–	–	–	12	–
CC(=O)c1ccccc1NC(=O)C1C2CCC(O2)C1C(=O)O (stereo not given)	–	–	–	–	–
C=C1CC[C@@]2(O)[C@H]3Cc4ccc(O)c5c4[C@@]2(CCN3CC2CC2)[C@H]1O5	–	–	–	–	–
CCOc1ccc(-c2c(C)n(-c3ccc(OCC)cc3)c3[n+]2CCCCC3)cc1	-9.44	–	13.3	–	–
O=C(Nc1ccccc1Cl)OC1CN2CCC1CC2 (stereo not given)	–	–	–	25	–
CCOC(=O)C1(CCc2ccccc2)CCN(Cc2ccc(NC(C)=O)cc2)CC1	–	104	–	–	–
CCc1nccc2c1[nH]c1ccccc12	–	–	–	–	-6
CN(C)C1(CNC(=O)c2ccc(Cl)c(S(=O)(=O)NCc3ccco3)c2)CCCCC1	–	73	–	–	–
O=C(Nc1ccccc1F)OC1CN2CCC1CC2 (stereo not given)	–	–	–	–	–
CCc1ccc(CN2CCCC(C(=O)c3sccc3C)C2)o1 (stereo not given)	–	–	–	–	-8
CCCCOCCCn1c(N)c(C(=O)OC(C)COC)c2nc3ccccc3nc21 (stereo not given)	–	–	–	–	–
Cc1ccc(CN2C3CCCC2CC(NC(=S)NCc2ccccc2)C3)cc1 (stereo not given)	–	–	–	–	-8
SMILES	TRPC6 inhibitor	TRPC4 agonist	TRPC6 act	TRPC4 PAM	TRPC4 inh
COC(=O)C1=C(c2cccc(OC)c2OC)C[C@@H]2CC[C@H]1N2C(=O)N1CCCC1	–	–	–	–	–
Cc1ccsc1C(=O)C1CCCN(Cc2ccccc2O)C1 (stereo not given)	–	–	–	–	-6
Cc1nc2ccc(Cl)cc2c(=O)n1-c1ccccc1Cl	–	–	–	–	–
COc1ccc(C2C(C(=O)N3CCC4(CC3)OCCO4)c3cc(OC)c(OC)cc3C(=O)N2C)cc1 (stereo not given)	–	–	–	–	–
Cc1cccc(N=Cc2c(O)n(-c3ccccc3C)c(=O)[nH]c2=O)c1	–	–	–	24	–
CCc1nc2ccc(N3CCN(C)CC3)cc2nc1CC	–	–	–	–	–
Brc1ccc(CN2CCNCC2)s1	–	–	–	14	–
CCOC(=O)CC1=C(C(=O)OCC)C2(C(=O)N1CC(=O)OC)C(C#N)=C(N)Oc1ccccc12 (stereo not given)	–	–	–	–	–
COc1ccc2[nH]cc(CCN(C)C)c2c1	–	–	–	19	–
CN[C@H]1C[C@H]2O[C@@](C)([C@H]1OC)n1c3ccccc3c3c4c(c5c6ccccc6n2c5c31)C(=O)NC4	-5.76	–	–	27	–
CC(N)Cc1c[nH]c2c1ccc1ccccc12 (stereo not given)	–	92	–	–	–
C[C@H]1O[C@@H](OC2CC[C@]3(C=O)[C@H]4CC[C@]5(C)[C@@H](C6=CC(=O)OC6)CC[C@]5(O)[C@@H]4CC[C@]3(O)C2)CC2OC(C)(C)OC21 (stereo not given in full)	–	–	–	–	–
CCc1ccc(CNCCc2ccc(F)cc2)cc1	–	–	–	–	–
O=C1CCN(C(=O)CNC(=O)Cc2ccccc2)CC1	–	–	–	–	–
CCCCn1c(NC(=O)c2ccc(Br)o2)c(C(=O)OCC)c2nc3ccccc3nc21	–	–	15.5	–	–
CCOc1ccc(-n2c(-c3ccoc3)nc3ccccc3c2=O)cc1	–	–	–	–	–
COc1ccc(O)c(CN2CCCC(C(=O)c3sccc3C)C2)c1 (stereo not given)	–	–	–	–	-7
CCN(CC)c1ccc(CNCCc2ccc(F)cc2)cc1	–	51	–	–	–
Cc1ccc(CN2CCSc3ccc(C(=O)N4CCC5(CC4)OCCO5)cc32)cc1	–	–	–	–	–
COc1cccc(CN2CCNCC2)c1OC	–	–	–	–	–
CCc1n[nH]c(CCN)n1	–	155	–	–	–
O=C(NC1(C(F)(F)F)Oc2ccc(Cl)cc2O1)N1CCC2(CC1)OCCO2 (stereo not given)	–	–	–	–	–
C=CCN1CC[C@]23c4c5ccc(O)c4O[C@H]2/C(=N/NC(=O)c2ccccc2)CC[C@@]3(O)[C@H]1C5	–	49	–	–	–
O=P1(NCCCn2cc[n+](Cc3nc4ccccc4[nH]3)c2)C=C(c2ccccc2)OC(c2ccccc2)=C1	–	–	–	–	–
COc1ccc(CNC(=O)/C=C/c2ccc3[nH]cc(CCN(C)C)c3c2)cc1	–	45	–	–	–
SMILES	TRPC6 inhibitor	TRPC4 agonist	TRPC6 act	TRPC4 PAM	TRPC4 inh
CN1CCCC(C(O)(c2ccccc2)c2ccccc2)C1 (stereo not given)	–	–	–	–	–
CCNC(=O)C1OC(n2cnc3c(N)ncnc32)C(O)C1O (stereo not given)	–	53	–	–	–
O=C(c1ccc(Br)cc1)C12CN3CN(CN(C3)C1)C2	–	–	–	–	–
CCCCn1c(NS(=O)(=O)c2ccccc2)c(C(=O)OCC)c2nc3ccccc3nc21	–	–	–	–	–
C=C(C)[C@@]12OC3(c4ccccc4)O[C@@H]1C1[C@@H]4O[C@]4(CO)[C@@H](O)[C@]4(O)C(=O)C(C)=C[C@H]4[C@@]1(O3)[C@H](C)[C@H]2OC(=O)/C=C/C=C/c1ccccc1 (stereo not given in full)	–	–	–	–	-6
Cc1ccc(-c2cc(-c3ccc(C)cc3)[n+](-c3ccc(C(=O)[O-])cc3)c(-c3ccc(C)cc3)c2)cc1	–	60	–	–	–
